ChEMBL document CHEMBL1131429, “Nitrogen-carbon-linked (azolylphenyl)oxazolidinones with potent antibacterial activity against the fastidious gram-negative organisms Haemophilus influenzae and Moraxella catarrhalis” (J Med Chem, 1998)
In brackets after ≈: the same amount, converted by molar mass.

Key:
[1] = steady-state volume of distribution was evaluated in male Dawley rats; type: ADME, organism-based; settings: Sprague-Dawley, rat, in vivo, read-out: Vss
Method in brief: (§1)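 Single intravenous or oral doses were given to male Sprague-Dawley rats (n = 3), with plasma sampled to give Cmax and tmax. Vss was calculated as dose·AUMC/AUC², clearance as dose/AUC, and F as (AUC/dose)po/(AUC/dose)iv × 100, assuming linear PK. t1/2β is the harmonic mean terminal half-life. The oral entries show the iv half-life because the po half-life was not calculable.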

[2] = terminal disposition half-life was evaluated in male Dawley rats at 9.9 mg/kg when taken intravenously; type: ADME, organism-based; design: dose 9.9 mg/kg, route intravenous; settings: Sprague-Dawley, rat, in vivo, iv; method in brief: as §1
[3] = terminal disposition half-life was evaluated in male Dawley rats at a dose of 42.9 mg/kg when taken peroral; type: ADME, organism-based; design: dose 42.9 mg/kg, route oral; settings: Sprague-Dawley, rat, in vivo, po; method in brief: as §1
[4] = Absolute oral bioavailability was evaluated n male Dawley rats at a dose of 42.9 mg/kg when taken peroral; type: ADME, organism-based; settings: Sprague-Dawley, rat, in vivo; method in brief: as §1
[5] = test system: Haemophilus influenzae; experiment: The compound was evaluated for its anti-bacterial activity against Haemophilus influenzae UC 30063; type: functional
Method in brief: (§2)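 MICs were determined by standard agar dilution against a panel of Gram-positive and Gram-negative isolates.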

[6] = test system: Moraxella catarrhalis; experiment: The compound was evaluated for its anti-bacterial activity against Moraxella catarrhalis UC 30610; type: functional; method in brief: as §2
[7] = test system: Rattus norvegicus; experiment: Dawley rats 9.9 mg/kg when taken intravenously; type: functional; settings: route intravenous; method in brief: as §1
[8] = test system: Rattus norvegicus; experiment: Dawley rats at a dose of 42.9 mg/kg when taken peroral; type: functional; settings: route oral; method in brief: as §1
[9] = Cmax was evaluated in male Dawley rats at a dose of 42.9 mg/kg when taken perorally; type: ADME, organism-based; design: dose 42.9 mg/kg, route oral; settings: Sprague-Dawley, rat, in vivo, po; method in brief: as §1
[10] = Cmax was evaluated in male Dawley rats at a dose of 9.9 mg/kg when taken intravenously; type: ADME, organism-based; design: dose 9.9 mg/kg, route intravenous; settings: Sprague-Dawley, rat, in vivo, iv; method in brief: as §1
[11] = test system: Rattus norvegicus; experiment: tmax was evaluated in male Dawley rats at a dose of 42.9 mg/kg when taken perorally; type: functional, organism-based; design: dose 42.9 mg/kg; method in brief: as §1
[12] = test system: Staphylococcus epidermidis; experiment: The compound was evaluated for its anti-bacterial activity against methicillin resistant Staphylococcus epidermidis; type: functional
Method in brief: (§3)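 MIC determined in vitro by standard agar dilution against bacterial isolates.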

[13] = test system: Staphylococcus aureus; experiment: The compound was evaluated for its anti-bacterial activity against methicillin resistant Staphylococcus aureus; type: functional; method in brief: as §3
[14] = test system: Staphylococcus aureus; experiment: The compound was evaluated for its anti-bacterial activity against methicillin susceptible Staphylococcus aureus; type: functional; method in brief: as §3
[15] = test system: Streptococcus pneumoniae; experiment: The compound was evaluated for its control effective dose against Streptococcus pneumoniea UC 15087; type: functional
[16] = test system: Streptococcus pneumoniae; experiment: The compound was evaluated for its effective dose against Streptococcus pneumoniea UC 15087; type: functional
[17] = test system: Streptococcus pneumoniae; experiment: The compound was evaluated for its anti-bacterial activity against Streptococcus pneumoniae UC 9912; type: functional; method in brief: as §2
[18] = test system: Staphylococcus aureus; experiment: The compound was evaluated for its control effective dose against Staphylococcus aureus UC 9213; type: functional
[19] = test system: Staphylococcus aureus; experiment: The compound was evaluated for its effective dose against Staphylococcus aureus UC 9213; type: functional
[20] = test system: Enterococcus faecalis; experiment: The compound was evaluated for its anti-bacterial activity against Enterococcus faecalis UC 9217; type: functional; method in brief: as §2
[21] = terminal disposition half-life was evaluated in male Dawley rats at a dose of 46.8 mg/kg when taken peroral; type: ADME, organism-based; design: dose 46.8 mg/kg, route oral; settings: Sprague-Dawley, rat, in vivo, po; method in brief: as §1
[22] = Steady-state volume of distribution was evaluated in male Dawley rats at a dose of 9.0 mg/kg when taken intravenously; type: ADME, organism-based; design: dose 9 mg/kg, route intravenous; settings: Sprague-Dawley, rat, in vivo, iv, read-out: Vss; method in brief: as §1
[23] = Absolute oral bioavailability was evaluated n male Dawley rats at a dose of 46.8 mg/kg when taken peroral; type: ADME, organism-based; settings: Sprague-Dawley, rat, in vivo; method in brief: as §1
[24] = test system: Rattus norvegicus; experiment: Dawley rats at a dose of 46.8 mg/kg when taken peroral; type: functional; settings: route oral; method in brief: as §1
[25] = test system: Rattus norvegicus; experiment: Dawley rats at a dose of 9.0 mg/kg when taken intravenously; type: functional; settings: route intravenous; method in brief: as §1
[26] = Cmax was evaluated in male Dawley rats at a dose of 46.8 mg/kg when taken perorally; type: ADME, organism-based; design: dose 46.8 mg/kg, route oral; settings: Sprague-Dawley, rat, in vivo, po; method in brief: as §1
[27] = Cmax was evaluated in male Dawley rats at a dose of 9.0 mg/kg when taken intravenously; type: ADME, organism-based; design: dose 9 mg/kg, route intravenous; settings: Sprague-Dawley, rat, in vivo, iv; method in brief: as §1
[28] = tmax was evaluated in male Dawley rats at a dose of 46.8 mg/kg when taken perorally; type: ADME, organism-based; design: dose 46.8 mg/kg, route oral; settings: Sprague-Dawley, rat, in vivo, po; method in brief: as §1
[29] = terminal disposition half-life was evaluated in male Dawley rats at a dose of 9.0 mg/kg when taken intravenously; type: ADME, organism-based; design: dose 9 mg/kg, route intravenous; settings: Sprague-Dawley, rat, in vivo, iv; method in brief: as §1
[30] = Steady-state volume distribution was evaluated in male Dawley rats at a dose of 10 mg/kg when taken intravenously; type: ADME, organism-based; design: dose 10 mg/kg, route intravenous; settings: Sprague-Dawley, rat, in vivo, iv, read-out: Vss
[31] = test system: Rattus norvegicus; experiment: Dawley rats at a dose of 10 mg/kg when taken intravenously; type: functional; settings: route intravenous
[32] = Cmax was evaluated in male Dawley rats at a dose of 25 mg/kg when taken perorally; type: ADME, organism-based; design: dose 25 mg/kg, route oral; settings: Sprague-Dawley, rat, in vivo, po
[33] = test system: Rattus norvegicus; experiment: tmax was evaluated in male Dawley rats at a dose of 25 mg/kg when taken perorally; type: functional, organism-based; design: dose 25 mg/kg

Structure (SMILES) | MIC [5] [µg/mL] | MIC [6] [µg/mL] | MIC [12] [µg/mL] | MIC [13] [µg/mL] | MIC [14] [µg/mL] | MIC [17] [µg/mL] | ED50 [18] [mg/kg/day] | ED50 [19] [mg/kg/day] | MIC [20] [µg/mL] | other results
CC(=O)NC[C@H]1CN(c2ccc(-n3ccc(C#N)c3)c(F)c2)C(=O)O1 | 4 (≈ 11.7 µM) | 1 (≈ 2.92 µM) | < 0.125 | 0.25 (≈ 0.73 µM) | 0.5 (≈ 1.46 µM) | < 0.125 | 4 | 1.9 | 0.25 (≈ 0.73 µM) | Vd [1]: 0.52 L/kg; half-life [2]: 5.15 h; half-life [3]: 5.14 h; bioavailability [4]: 92%; CL/F [7]: 1.18 mL/min/kg; CL/F [8]: 1.43 mL/min/kg; Cmax [9]: 31 µM; Cmax [10]: 26.1 µM; Tmax [11]: 10 h; ED50 [15]: 1.4 mg/kg/day; ED50 [16]: 0.6 mg/kg/day
CC(=O)NC[C@H]1CN(c2ccc(-n3ccc(C=O)c3)c(F)c2)C(=O)O1 | 2 (≈ 5.79 µM) | 1 (≈ 2.9 µM) | < 0.125 | 0.25 (≈ 0.724 µM) | 0.25 (≈ 0.724 µM) | < 0.125 | 1.7 | >20 | 0.25 (≈ 0.724 µM) | –
CC(=O)NC[C@H]1CN(c2ccc(N3CCN(C(=O)CO)CC3)c(F)c2)C(=O)O1 [EPEREZOLID] | 16 (≈ 40.6 µM) | 8 (≈ 20.3 µM) | 0.5 (≈ 1.27 µM) | 1 (≈ 2.54 µM) | 4 (≈ 10.1 µM) | 0.5 (≈ 1.27 µM) | – | – | 2 (≈ 5.07 µM) | –
CN[C@H](CC(C)C)C(=O)N[C@H]1C(=O)N[C@@H](CC(N)=O)C(=O)N[C@H]2C(=O)N[C@H]3C(=O)N[C@H](C(=O)N[C@H](C(=O)O)c4cc(O)cc(O)c4-c4cc3ccc4O)[C@H](O)c3ccc(c(Cl)c3)Oc3cc2cc(c3O[C@@H]2O[C@H](CO)[C@@H](O)[C@H](O)[C@H]2O[C@H]2C[C@](C)(N)[C@H](O)[C@H](C)O2)Oc2ccc(cc2Cl)[C@H]1O [VANCOMYCIN] | > 32 | > 32 | – | – | – | 0.5 (≈ 0.345 µM) | – | – | – | –
CC(=O)NC[C@H]1CN(c2ccc(-n3ccc(/C=N\O)c3)c(F)c2)C(=O)O1 | 4 (≈ 11.1 µM) | 1 (≈ 2.78 µM) | 0.25 (≈ 0.694 µM) | 0.5 (≈ 1.39 µM) | 1 (≈ 2.78 µM) | < 0.125 | 2.6 | 5.5 | 0.5 (≈ 1.39 µM) | –
CCOC(=O)c1cnn(-c2ccc(N3C[C@H](CNC(C)=O)OC3=O)cc2F)c1 | > 16 | > 16 | 2 (≈ 5.12 µM) | 4 (≈ 10.2 µM) | 4 (≈ 10.2 µM) | 1 (≈ 2.56 µM) | – | – | 4 (≈ 10.2 µM) | –
CC(=O)NC[C@H]1CN(c2ccc(-n3cc(C#N)cn3)c(F)c2)C(=O)O1 | 4 (≈ 11.7 µM) | 2 (≈ 5.83 µM) | < 0.125 | 0.5 (≈ 1.46 µM) | 0.5 (≈ 1.46 µM) | < 0.125 | 3.3 | 1.2 | 0.5 (≈ 1.46 µM) | half-life [21]: 5.35 h; Vd [22]: 0.43 L/kg; bioavailability [23]: 80%; CL/F [24]: 1.25 mL/min/kg; CL/F [25]: 1.04 mL/min/kg; Cmax [26]: 29.4 µM; Cmax [27]: 29.2 µM; Tmax [28]: 4 h; ED50 [15]: 3.2 mg/kg/day; ED50 [16]: 0.35 mg/kg/day; half-life [29]: 5.35 h
CC(=O)NC[C@H]1CN(c2ccc(-n3cc(C(N)=O)cn3)c(F)c2)C(=O)O1 | > 16 | > 16 | 4 (≈ 11.1 µM) | – | > 16 | 0.5 (≈ 1.38 µM) | – | – | > 16 | –
CC(=O)NC[C@H]1CN(c2ccc(N3CCOCC3)c(F)c2)C(=O)O1 [LINEZOLID] | 16 (≈ 47.4 µM) | 8 (≈ 23.7 µM) | 1 (≈ 2.96 µM) | – | – | – | – | – | – | Vd [30]: 0.72 L/kg; CL/F [31]: 10.5 mL/min/kg; Cmax [32]: 15.8 µM; Tmax [33]: 0.3 h
